Test results taken from ChEMBL document CHEMBL4680082 (J Med Chem, 2016).
Several values for one entry are separate records, joined by “and”; a condition that tells them apart may be missing. Identical values can stand only once. Activity calls are given as the source filed them. The rule behind the calls is not given here.

Molecular target: T1, 5-hydroxytryptamine receptor 2C (Homo sapiens) (UniProt P28335)
T1 sequence (whole entry): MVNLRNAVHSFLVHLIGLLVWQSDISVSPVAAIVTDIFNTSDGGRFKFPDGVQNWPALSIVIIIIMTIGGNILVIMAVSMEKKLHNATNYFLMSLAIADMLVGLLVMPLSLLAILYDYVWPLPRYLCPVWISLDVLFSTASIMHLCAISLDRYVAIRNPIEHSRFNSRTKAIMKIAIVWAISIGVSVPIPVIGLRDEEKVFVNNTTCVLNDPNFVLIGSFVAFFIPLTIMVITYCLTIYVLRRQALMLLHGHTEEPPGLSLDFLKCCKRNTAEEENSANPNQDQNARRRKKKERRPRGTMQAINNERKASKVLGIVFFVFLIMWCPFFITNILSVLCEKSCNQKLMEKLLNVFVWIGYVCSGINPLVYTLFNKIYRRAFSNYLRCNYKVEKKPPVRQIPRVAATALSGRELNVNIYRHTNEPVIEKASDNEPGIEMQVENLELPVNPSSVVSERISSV
Test: Agonist activity at human 5-HT2C INI receptor expressed in human Flp-In-293 cells assessed as increase in [3H]myo-inositol accumulation at 1 uM after 30 hrs
Assay type: functional, cell-based
Details: filed as partial agonist
Method in brief: (§1)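 PI hydrolysis: Flp-In-293 5-HT2C INI cells, 25,000/well, labelled 16-18 h with [3H]-myo-inositol (2 µCi/well) in inositol-free DMEM, washed. Drug (1 µM) in HBSS/HEPES pH 7.4 buffer for the indicated times (5 min to 40 h). LiCl (15 mM final) added 2 h before lysis with cold 50 mM formic acid at 4 °C overnight. [3H]-inositol phosphates captured on yttrium silicate beads and counted as CPM.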

| Compound | Activity |
| --- | --- |
| NC[C@H]1C[C@@H]1c1c(OCCF)ccc2occc12 | Dose-dependent effect |

Molecular target: T1, 5-hydroxytryptamine receptor 2C (Homo sapiens)
Test: Induction of Gq-mediated receptor desensitization at human 5-HT2C INI receptor expressed in human Flp-In-293 cells assessed as reduction in Emax for [3H]myo-inositol accumulation at 1 uM after 20 hrs
Assay type: functional, cell-based
Details: filed as partial agonist
Method in brief: as §1

| Compound | Activity |
| --- | --- |
| NC[C@H]1C[C@@H]1c1c(OCCF)ccc2occc12 | Active |

Molecular target: T1, 5-hydroxytryptamine receptor 2C (Homo sapiens)
Test: Agonist activity at human 5-HT2C INI receptor expressed in human Flp-In-293 cells assessed as increase in [3H]myo-inositol accumulation at 1 uM after 90 mins
Assay type: functional, cell-based
Details: filed as partial agonist
Method in brief: as §1

| Compound | Activity |
| --- | --- |
| NC[C@H]1C[C@@H]1c1c(OCCF)ccc2occc12 | Active |

Molecular target: T1, 5-hydroxytryptamine receptor 2C (Homo sapiens)
Test: Agonist activity at human 5-HT2C INI receptor expressed in human Flp-In-293 cells assessed as induction of calcium flux by measuring log (Emax/EC50) incubated for 1 hr by Fluo-4 direct dye based FLIPR assay
Assay type: functional, cell-based
Details: not given
Method in brief: (§2)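 Calcium flux in Flp-In-293 cells stably expressing the human 5-HT2C INI isoform, Fluo-4 Direct loading for 1 h at 37 °C. Drug dilutions identical to those in the parallel Tango assay, 300 s read at 1 read/s, normalized to % 5-HT. Triplicate, mean ± SEM (n = 3). Bias factors were calculated from change in relative activity, log(Emax/EC50).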

| Compound | log(ratio) |
| --- | --- |
| C[C@H](N)Cn1ccc2cc(F)c(Cl)cc21 | 8.65 |

Molecular target: T1, 5-hydroxytryptamine receptor 2C (Homo sapiens)
Test: Agonist activity at human 5-HT2C INI receptor expressed in human Flp-In-293 cells assessed as increase in [3H]myo-inositol accumulation at 1 uM after 5 mins
Assay type: functional, cell-based
Details: filed as partial agonist
Method in brief: as §1

| Compound | Activity |
| --- | --- |
| NC[C@H]1C[C@@H]1c1c(OCCF)ccc2occc12 | Active |

Molecular target: T2, 5-hydroxytryptamine receptor 2B (Homo sapiens, UniProt P41595)
T2 sequence (P41595 whole entry): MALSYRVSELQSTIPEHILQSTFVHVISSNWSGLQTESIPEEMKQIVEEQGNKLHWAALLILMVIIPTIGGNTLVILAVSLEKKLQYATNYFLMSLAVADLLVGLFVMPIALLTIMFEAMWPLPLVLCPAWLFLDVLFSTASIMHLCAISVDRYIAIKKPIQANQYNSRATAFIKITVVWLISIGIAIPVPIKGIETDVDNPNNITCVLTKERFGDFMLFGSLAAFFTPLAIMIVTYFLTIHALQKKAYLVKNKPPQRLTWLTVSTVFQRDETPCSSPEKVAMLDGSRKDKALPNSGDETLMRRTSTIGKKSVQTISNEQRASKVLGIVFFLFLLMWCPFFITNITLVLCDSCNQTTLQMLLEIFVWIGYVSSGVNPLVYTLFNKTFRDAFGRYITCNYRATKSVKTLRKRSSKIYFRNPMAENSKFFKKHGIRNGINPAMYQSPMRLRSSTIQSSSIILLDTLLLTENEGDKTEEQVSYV
Test: Agonist activity at human 5-HT2B receptor expressed in human Flp-In-293 cells assessed as induction of calcium flux incubated for 1 hr by Fluo-4 direct dye based FLIPR assay relative to 5-HT
Assay type: functional, cell-based
Details: not given

| Compound | Emax |
| --- | --- |
| CCOc1ccc2c(c1[C@@H]1C[C@H]1CN)CCO2 | 30% |
| CC(C)Oc1ccc2occc2c1[C@@H]1C[C@H]1CN | 25% |

Same assay, conditions: filed as agonist

| Compound | Emax |
| --- | --- |
| NC[C@H]1C[C@@H]1c1c(OCCF)ccc2occc12 | 103% |

Molecular target: T1, 5-hydroxytryptamine receptor 2C (Homo sapiens)
Test: Agonist activity at human 5-HT2C INI receptor expressed in human Flp-In-293 cells assessed as induction of calcium flux incubated for 1 hr by Fluo-4 direct dye based FLIPR assay relative to 5-HT
Assay type: functional, cell-based
Details: filed as agonist
Method in brief: as §2

| Compound | Emax |
| --- | --- |
| C[C@H](N)Cn1ccc2cc(F)c(Cl)cc21 | 99% |

Same assay, conditions: filed as partial agonist

| Compound | Emax |
| --- | --- |
| NC[C@H]1C[C@@H]1c1c(OCCF)ccc2occc12 | 94% |

Molecular target: T3, 5-hydroxytryptamine receptor 2C (Homo sapiens, UniProt P28335)
T3 sequence (P28335 whole entry): T1 sequence (whole entry)
Test: Agonist activity at human 5-HT2C INI receptor expressed in human HEK293 cells assessed as induction of beta-arrestin-2 recruitment incubated for 20 hrs by Tango assay
Assay type: cell-based
Details: read-out: EC50
Method in brief: (§3)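 Tango assay in HTLA cells (HEK line expressing TEV-fused β-arrestin-2 and tTA-driven luciferase) transfected with 5-HT2C INI–tTA fusion carrying a TEV site. Cells were stimulated with the same dilutions used for FLIPR, 20 h at 37 °C and 5% CO2, then lysed with Bright-Glo for 20 min at room temperature and read by luminescence. Data normalized to % 5-HT and fitted sigmoidally; n = 3 in triplicate. Bias from log(Emax/EC50).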

| Compound | EC50 |
| --- | --- |
| NC[C@H]1C[C@@H]1c1c(OCCF)ccc2occc12 | 25 nM |
| C[C@H](N)Cn1ccc2cc(F)c(Cl)cc21 | 10 nM |

Same assay, conditions: read-out: pEC50 (converted)

| Compound | EC50 |
| --- | --- |
| C[C@H](N)Cn1ccc2cc(F)c(Cl)cc21 | 10.7 nM |

Molecular target: T3, 5-hydroxytryptamine receptor 2C
Test: Agonist activity at human 5-HT2C INI receptor expressed in human Flp-In-293 cells assessed as induction of calcium flux incubated for 1 hr by Fluo-4 direct dye based FLIPR assay
Assay type: functional, cell-based
Details: not given
Method in brief: as §2

| Compound | EC50 |
| --- | --- |
| NC[C@H]1C[C@@H]1c1c(OCCF)ccc2occc12 | 1.2 nM |
| C[C@H](N)Cn1ccc2cc(F)c(Cl)cc21 | 2.2 nM |

Molecular target: T4, 5-hydroxytryptamine receptor 2A (Homo sapiens, UniProt P28223)
T4 sequence (P28223 whole entry): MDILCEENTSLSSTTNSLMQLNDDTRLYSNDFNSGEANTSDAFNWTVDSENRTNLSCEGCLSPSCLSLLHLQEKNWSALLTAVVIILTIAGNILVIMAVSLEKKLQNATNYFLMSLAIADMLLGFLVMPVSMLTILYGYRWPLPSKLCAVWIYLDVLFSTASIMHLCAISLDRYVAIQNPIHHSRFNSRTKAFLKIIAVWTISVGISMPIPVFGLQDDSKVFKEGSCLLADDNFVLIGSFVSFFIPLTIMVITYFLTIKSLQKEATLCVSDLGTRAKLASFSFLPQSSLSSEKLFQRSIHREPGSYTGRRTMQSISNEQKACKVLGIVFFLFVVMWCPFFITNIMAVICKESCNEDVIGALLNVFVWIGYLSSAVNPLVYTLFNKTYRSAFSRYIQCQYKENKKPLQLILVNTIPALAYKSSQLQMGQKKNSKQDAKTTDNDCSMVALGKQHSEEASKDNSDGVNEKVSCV
Test: Agonist activity at human 5-HT2A receptor expressed in human Flp-In-293 cells assessed as induction of calcium flux incubated for 1 hr by Fluo-4 direct dye based FLIPR assay relative to 5-HT
Assay type: functional, cell-based
Details: not given

| Compound | Emax |
| --- | --- |
| CCOc1ccc2c(c1[C@@H]1C[C@H]1CN)CCO2 | 35% |
| CC(C)Oc1ccc2occc2c1[C@@H]1C[C@H]1CN | 38% |

Same assay, conditions: filed as agonist

| Compound | Emax |
| --- | --- |
| NC[C@H]1C[C@@H]1c1c(OCCF)ccc2occc12 | 98% |

Molecular target: T1, 5-hydroxytryptamine receptor 2C (Homo sapiens)
Test: Agonist activity at human 5-HT2C INI receptor expressed in human HEK293 cells assessed as induction of beta-arrestin-2 recruitment incubated for 20 hrs by Tango assay relative to 5HT
Assay type: cell-based
Details: not given
Method in brief: as §3

| Compound | Emax |
| --- | --- |
| NC[C@H]1C[C@@H]1c1c(OCCF)ccc2occc12 | 28% |

Same assay, conditions: filed as agonist

| Compound | Emax |
| --- | --- |
| C[C@H](N)Cn1ccc2cc(F)c(Cl)cc21 | 87% |

Molecular target: T4, 5-hydroxytryptamine receptor 2A
Details: not given

| Compound | EC50 |
| --- | --- |
| CCOc1ccc2c(c1[C@@H]1C[C@H]1CN)CCO2 | 976 nM |
| NC[C@H]1C[C@@H]1c1c(OCCF)ccc2occc12 | 22 nM |
| CC(C)Oc1ccc2occc2c1[C@@H]1C[C@H]1CN | 938 nM |

Molecular target: T1, 5-hydroxytryptamine receptor 2C (Homo sapiens)
Test: Agonist activity at human 5-HT2C INI receptor expressed in human HEK293 cells assessed as induction of beta-arrestin-2 recruitment by measuring log (Emax/EC50) incubated for 20 hrs by Tango assay relative to 5HT
Assay type: cell-based
Details: not given
Method in brief: as §3

| Compound | log(ratio) |
| --- | --- |
| C[C@H](N)Cn1ccc2cc(F)c(Cl)cc21 | 7.94 |

Molecular target: T3, 5-hydroxytryptamine receptor 2C
Details: not given

| Compound | EC50 |
| --- | --- |
| CCOc1ccc2c(c1[C@@H]1C[C@H]1CN)CCO2 | 41 nM |
| NC[C@H]1C[C@@H]1c1c(OCCF)ccc2occc12 | 0.603 nM and 0.59 nM |
| CC(C)Oc1ccc2occc2c1[C@@H]1C[C@H]1CN | 21 nM |

Molecular target: T2, 5-hydroxytryptamine receptor 2B
Details: not given

| Compound | EC50 |
| --- | --- |
| CCOc1ccc2c(c1[C@@H]1C[C@H]1CN)CCO2 | 781 nM |
| NC[C@H]1C[C@@H]1c1c(OCCF)ccc2occc12 | 46 nM |
| CC(C)Oc1ccc2occc2c1[C@@H]1C[C@H]1CN | 453 nM |

Molecular target: T1, 5-hydroxytryptamine receptor 2C (Homo sapiens)
Test: Agonist activity at human 5-HT2C receptor expressed in human Flp-In-293 cells assessed as induction of calcium flux incubated for 1 hr by Fluo-4 direct dye based FLIPR assay relative to 5-HT
Assay type: functional, cell-based
Details: filed as agonist

| Compound | Emax |
| --- | --- |
| CCOc1ccc2c(c1[C@@H]1C[C@H]1CN)CCO2 | 105% |
| CC(C)Oc1ccc2occc2c1[C@@H]1C[C@H]1CN | 97% |

Same assay, conditions: filed as partial agonist

| Compound | Emax |
| --- | --- |
| NC[C@H]1C[C@@H]1c1c(OCCF)ccc2occc12 | 97% |

Molecular target: T1, 5-hydroxytryptamine receptor 2C (Homo sapiens)
Test: Bias factor, ratio of log(Emax/EC50) of lorcaserin to test compound for agonist activity at human 5-HT2C INI receptor expressed in human Flp-In-293 cells assessed as induction of calcium flux incubated for 1 hr by Fluo-4 direct dye based FLIPR assay
Assay type: functional, cell-based
Details: not given
Method in brief: as §2

| Compound | Ratio |
| --- | --- |
| C[C@H](N)Cn1ccc2cc(F)c(Cl)cc21 | 0.3 |

Molecular target: T1, 5-hydroxytryptamine receptor 2C (Homo sapiens)
Test: Agonist activity at human 5-HT2C receptor expressed in human Flp-In-293 cells assessed as induction of calcium flux by measuring log (Emax/EC50) incubated for 1 hr by Fluo-4 direct dye based FLIPR assay
Assay type: functional, cell-based
Details: not given

| Compound | log(ratio) |
| --- | --- |
| CCOc1ccc2c(c1[C@@H]1C[C@H]1CN)CCO2 | 7.41 |
| CC(C)Oc1ccc2occc2c1[C@@H]1C[C@H]1CN | 7.66 |

Molecular target: T1, 5-hydroxytryptamine receptor 2C (Homo sapiens)
Test: Bias factor, ratio of log(Emax/EC50) of lorcaserin to test compound for agonist activity at human 5-HT2C INI receptor expressed in human HEK293 cells assessed as induction of beta-arrestin-2 recruitment incubated for 20 hrs by Tango assay
Assay type: cell-based
Details: not given
Method in brief: as §3

| Compound | Ratio |
| --- | --- |
| C[C@H](N)Cn1ccc2cc(F)c(Cl)cc21 | 3.3 |

Molecular target: T1, 5-hydroxytryptamine receptor 2C (Homo sapiens)
Test: Agonist activity at human 5-HT2C INI receptor expressed in human Flp-In-293 cells assessed as increase in [3H]myo-inositol accumulation at 1 uM measured up to 5 hrs
Assay type: functional, cell-based
Details: filed as partial agonist, time hrs <=5
Method in brief: as §1

| Compound | Activity |
| --- | --- |
| NC[C@H]1C[C@@H]1c1c(OCCF)ccc2occc12 | Active |

Molecular target: T1, 5-hydroxytryptamine receptor 2C (Homo sapiens)
Test: Induction of Gq-mediated receptor desensitization at human 5-HT2C INI receptor expressed in human Flp-In-293 cells assessed as reduction in Emax for additional 5-HT-stimulated calcium flux at <1 uM pre-incubated for 30 mins followed by drug wash out (3 times) by Fluo-4 direct dye based FLIPR assay
Assay type: functional, cell-based
Details: dose microM <1, time 30.0 min

| Compound | Activity |
| --- | --- |
| NC[C@H]1C[C@@H]1c1c(OCCF)ccc2occc12 | inactive |

Molecular target: T2, 5-hydroxytryptamine receptor 2B
Test: Agonist activity at human 5-HT2B receptor expressed in human Flp-In-293 cells assessed as induction of calcium flux by measuring log(Emax/EC50) incubated for 1 hr by Fluo-4 direct dye based FLIPR assay
Assay type: functional, cell-based
Details: not given

| Compound | log(ratio) |
| --- | --- |
| CCOc1ccc2c(c1[C@@H]1C[C@H]1CN)CCO2 | 5.58 |
| CC(C)Oc1ccc2occc2c1[C@@H]1C[C@H]1CN | 5.74 |

Molecular target: T4, 5-hydroxytryptamine receptor 2A
Test: Agonist activity at human 5-HT2A receptor expressed in human Flp-In-293 cells assessed as induction of calcium flux by measuring log(Emax/EC50) incubated for 1 hr by Fluo-4 direct dye based FLIPR assay
Assay type: functional, cell-based
Details: not given

| Compound | log(ratio) |
| --- | --- |
| CCOc1ccc2c(c1[C@@H]1C[C@H]1CN)CCO2 | 5.55 |
| CC(C)Oc1ccc2occc2c1[C@@H]1C[C@H]1CN | 5.61 |
